Experimental data published in article PMC6408981 (Neuropharmacology, 2018).

Columns and labels:
ICR mice [1] = test: Nicotine conditioned place preference; assay type: in vivo, mouse
Method in brief: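 Male ICR mice underwent unbiased three-chamber CPP. Day 1: 5-min middle-chamber habituation, then 15 min free access as baseline. Days 2–4: two 20-min conditioning sessions daily, 4 h apart. Controls got saline in both large chambers, with i.p. pretreatment 15 min before. Day 5: 15-min drug-free test. Score = test minus baseline time on the paired side.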

PPAR-α = biological target: T1, PPAR-α (Mus musculus, UniProt P23204); test: PPAR-α luciferase assay in COS-7 cells; assay type: cell-based; conditions: 18 h
T1 sequence (P23204 1-468): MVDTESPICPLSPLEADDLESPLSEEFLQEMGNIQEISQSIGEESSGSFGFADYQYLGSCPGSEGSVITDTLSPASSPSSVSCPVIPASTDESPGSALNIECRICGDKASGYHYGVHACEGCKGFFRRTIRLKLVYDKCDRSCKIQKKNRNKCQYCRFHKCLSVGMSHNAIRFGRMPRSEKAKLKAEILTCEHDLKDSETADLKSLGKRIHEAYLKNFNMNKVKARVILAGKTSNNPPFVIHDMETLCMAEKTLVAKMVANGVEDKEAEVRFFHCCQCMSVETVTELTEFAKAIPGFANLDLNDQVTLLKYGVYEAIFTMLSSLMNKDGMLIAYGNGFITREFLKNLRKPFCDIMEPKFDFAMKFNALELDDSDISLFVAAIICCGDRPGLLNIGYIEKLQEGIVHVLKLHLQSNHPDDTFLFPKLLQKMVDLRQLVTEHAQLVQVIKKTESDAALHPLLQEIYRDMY
Method in brief: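 COS-7 cells in DMEM with 10% FBS were transfected by lipofection with mouse PPAR-α (25 ng), PPRE×3-TK-luciferase (300 ng), β-galactosidase control (100 ng) and empty pcDNA3 (75 ng) per well. Next day the medium was replaced with compound-containing medium for 18 h. Firefly luciferase chemiluminescence was normalised to β-galactosidase activity and compared by Welch-corrected t-test.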

[2] = biological target: human recombinant CB2 receptor (Homo sapiens, UniProt P34972); test: Cannabinoid receptor binding, [3H]-CP-55,940 displacement, CB2
Method in brief: (§1)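 Membranes from HEK-293 cells stably expressing the human receptor (CB1 Bmax 2.5, CB2 Bmax 4.7 pmol/mg protein) were incubated with test compound and [3H]-CP-55,940 for 90 min at 30 °C. […] Nonspecific binding was defined with 10 μM WIN 55212-2. Ki came from IC50 via Cheng-Prusoff; at least 3 experiments, mean ± SEM.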

ICR mice [3] = test: Morphine conditioned place preference; assay type: in vivo, mouse; conditions: OlGly i.p. pretreatment, morphine 10 mg/kg s.c. (methods)
Method in brief: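 Unbiased three-chamber CPP in male ICR mice. Day 1 baseline: 15 min free access after 5-min habituation. Days 2–4: twice-daily conditioning, 4 h apart and counterbalanced. Test compound or vehicle was given i.p. 15 min before morphine (10 mg/kg s.c.); 30-min sessions began 15 min after morphine. Day 5: 15-min drug-free test. Score = test minus baseline time in the morphine-paired side.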

ICR mice [4] = test: Cumulative CP55,940 dose-response study; assay type: in vivo, mouse
Method in brief: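 Male ICR mice (6–8 weeks, 27–32 g) received test compound (60 mg/kg i.p.) or vehicle 10 min before the first CP55,940 dose. Further doses followed every 40 min. Bar-test catalepsy, tail-flick and rectal temperature were measured at baseline and 30 min after each dose. Analysis was two-way ANOVA with Sidak post-hoc.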

rats = conditions: ref Chaturvedi et al., 2006; cited from earlier work
[5] = biological target: human recombinant CB1 receptor (Homo sapiens, UniProt P21554); test: Cannabinoid receptor binding, [3H]-CP-55,940 displacement, CB1
Method in brief: as §1

nicotine-dependent mice = test: Mecamylamine-precipitated nicotine withdrawal; assay type: in vivo, mouse
Method in brief: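 Male ICR mice (6–8 weeks, 27–32 g) had s.c. minipumps implanted under isoflurane, delivering nicotine 24 mg/kg/day or saline for 14 days. On day 15 they got the test compound i.p. (10, 30 or 60 mg/kg) or vehicle, then mecamylamine 2 mg/kg s.c. at 15 min. From 25 min, blinded scoring: 5 min elevated plus maze (open/closed-arm time, arm crosses), then 20 min somatic signs; n = 7–8/group.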

ICR mice [6] = test: Tetrad behavioral assessment; assay type: in vivo, mouse; conditions: for Distance traveled / Speed / Time immobile: 10 min recording starting 5 min after injection; for Δ rectal temperature / Catalepsy / Antinociception: 30 min after injection; for Catalepsy: bar test; for Antinociception: tail withdrawal
Method in brief: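 Mice were acclimated at least 1 h, then baseline tail-withdrawal latency and body temperature were taken. Test compound or vehicle was given i.p.; 30 min later came bar-test catalepsy (immobility over 60 s), tail withdrawal (%MPE with 10 cutoff) and Δ temperature. Locomotor: 5 min post-dose, distance (cm) and immobile time (s) were video-tracked for 10 min. Analysis: one-way ANOVA, Dunnett.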

[7] = biological target: T2, fatty acid amide hydrolase (Rattus norvegicus, UniProt P97612); test: AEA hydrolysis by rat brain membranes; assay type: biochemical
T2 sequence (P97612 1-579): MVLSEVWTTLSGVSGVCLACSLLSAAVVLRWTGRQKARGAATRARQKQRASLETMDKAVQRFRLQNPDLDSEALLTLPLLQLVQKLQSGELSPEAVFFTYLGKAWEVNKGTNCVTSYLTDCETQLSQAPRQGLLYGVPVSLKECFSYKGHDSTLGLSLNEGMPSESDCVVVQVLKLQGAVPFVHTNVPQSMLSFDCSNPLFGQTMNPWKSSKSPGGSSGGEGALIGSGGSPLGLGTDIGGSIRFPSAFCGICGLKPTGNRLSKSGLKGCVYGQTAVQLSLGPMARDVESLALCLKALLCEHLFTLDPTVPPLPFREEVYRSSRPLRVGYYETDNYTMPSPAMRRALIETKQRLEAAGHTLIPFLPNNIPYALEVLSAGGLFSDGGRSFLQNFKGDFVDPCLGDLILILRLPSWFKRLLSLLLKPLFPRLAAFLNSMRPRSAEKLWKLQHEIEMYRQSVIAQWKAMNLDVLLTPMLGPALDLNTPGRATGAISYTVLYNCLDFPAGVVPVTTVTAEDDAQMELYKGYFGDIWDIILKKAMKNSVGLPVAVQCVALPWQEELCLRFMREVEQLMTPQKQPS

[8] = OlGly levels in plasma and brain regions after i.p. injection; assay type: in vivo, mouse
Method in brief: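 ICR mice received test compound (60 mg/kg i.p.) or vehicle. After 15 min, plasma, insular cortex, hippocampus and hypothalamus were collected. Samples were extracted with chloroform/methanol/50 mM Tris-HCl pH 7.5 (2:1:1) containing deuterated internal standards. Quantification was by isotope-dilution LC-MS (C18 column, isocratic methanol/water/acetic acid, positive ESI).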

ICR mice [9] = conditions: ref Ignatowska-Jankowska et al., 2015; cited from earlier work
dependent smokers = conditions: ref Perkins et al., 2016; cited from earlier work
mice = conditions: ref Jackson et al., 2017; cited from earlier work
smokers = conditions: clinical trials; ref Robinson et al., 2017; cited from earlier work
[10] = 60 mg/kg i.p., 15 min after injection, ICR mice

Chain of human recombinant CB1 receptor (P21554 whole entry): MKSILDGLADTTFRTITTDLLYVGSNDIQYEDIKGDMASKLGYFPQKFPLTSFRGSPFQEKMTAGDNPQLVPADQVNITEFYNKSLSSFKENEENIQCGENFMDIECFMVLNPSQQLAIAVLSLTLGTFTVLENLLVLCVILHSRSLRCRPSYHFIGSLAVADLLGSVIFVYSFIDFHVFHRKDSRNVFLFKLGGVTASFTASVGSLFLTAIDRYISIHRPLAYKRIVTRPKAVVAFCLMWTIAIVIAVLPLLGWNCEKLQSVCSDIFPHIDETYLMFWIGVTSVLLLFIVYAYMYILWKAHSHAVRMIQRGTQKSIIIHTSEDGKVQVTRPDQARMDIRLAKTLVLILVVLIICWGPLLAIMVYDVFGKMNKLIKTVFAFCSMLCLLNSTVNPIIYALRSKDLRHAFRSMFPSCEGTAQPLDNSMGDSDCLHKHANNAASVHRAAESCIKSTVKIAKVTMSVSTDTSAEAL
Chain of human recombinant CB2 receptor (P34972 whole entry): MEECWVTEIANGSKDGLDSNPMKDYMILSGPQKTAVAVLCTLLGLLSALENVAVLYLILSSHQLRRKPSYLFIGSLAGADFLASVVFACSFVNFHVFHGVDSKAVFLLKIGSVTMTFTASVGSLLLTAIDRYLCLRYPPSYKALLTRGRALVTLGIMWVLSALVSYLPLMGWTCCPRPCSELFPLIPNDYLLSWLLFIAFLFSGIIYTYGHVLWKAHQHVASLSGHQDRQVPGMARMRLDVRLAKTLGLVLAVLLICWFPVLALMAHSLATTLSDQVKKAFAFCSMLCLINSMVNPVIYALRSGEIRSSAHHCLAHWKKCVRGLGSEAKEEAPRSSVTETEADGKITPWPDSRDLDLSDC

CCC(=O)NC[C@H](Cc1ccc(OCCc2nc(-c3ccccc3)oc2C)cc1)N/C(C)=C\C(=O)c1ccc(C(F)(F)F)cc1 [GW6471, N-((2S)-2-(((1Z)-1-methyl-3-oxo-3-(4-(trifluoromethyl)phenyl)prop-1-enyl)amino)-3-(4-(2-(5-methyl2phenyl-1,3-oxazol-4-yl)ethoxy)phenyl)propyl)propanamide, reference compound]
Effect on OlGly blockade of nicotine CPP (ICR mice [1]; GW6471 2 mg/kg i.p. 30 min before OlGly, mice): fully prevented OlGly blockade of nicotine CPP

CC(C)(Sc1ccc(CCN(CCCCC2CCCCC2)C(=O)NC2CCCCC2)cc1)C(=O)O [GW7647, reference compound]
Luciferase activity compared to DMSO (PPAR-α; GW7647 10 mM as printed in Fig. 6): significantly increased luciferase activity

CCCCCCCC/C=C\CCCCCCCC(=O)NCC(=O)O [OlGly, N-oleoyl-glycine]
Luciferase activity compared to DMSO (PPAR-α; OlGly 10 mM, 50 μM and 100 mM as printed in Fig. 6): significantly increased luciferase activity
IC50 [2]: > 50 µM
Ki [2]: > 50 µM
CB2 displacement produced by maximum dose tested (50 μM) ([2]; 50 μM): 15.5 ± 6.40%
Morphine CPP (ICR mice [3]): did not carry over to morphine CPP
Development of nicotine-induced CPP (ICR mice [1]; i.p. 15 min before nicotine 0.5 mg/kg s.c. on conditioning days, mice): dose-dependently prevented the development of nicotine-induced CPP
Place preference in saline-treated mice (ICR mice [1]; saline-treated mice): did not affect place preference
Shift of the CP55,940 dose-response relationship in the tetrad assay (ICR mice [4]; OlGly 60 mg/kg i.p. 10 min before first CP55,940 dose, mice): did not alter the dose-response relationship
Locomotor activity (rats): decreases locomotor activity
Reduction of body temperature (rats): 1.5–2.0 °C
IC50 [5]: 45.5 ± 5.1 µM
Ki [5]: 27.8 ± 3.1 µM
CB1 displacement produced by maximum dose tested (50 μM) ([5]; 50 μM): 55.9 ± 7.3%
Number of mecamylamine-precipitated somatic withdrawal signs (nicotine-dependent mice; 60 mg/kg i.p., nicotine-dependent mice): attenuated the number of mecamylamine-precipitated somatic withdrawal signs
Overt behavioral alterations in control mice (nicotine-dependent mice; control mice continuously infused with saline): did not elicit overt behavioral alterations
Distance traveled (ICR mice [6]; 10 mg/kg i.p.): 24.3 ±1.2 cm
Speed (ICR mice [6]; 10 mg/kg i.p.): 8.1 ± 0.4 cm/s
Time immobile (ICR mice [6]; 10 mg/kg i.p.): 8.6 ± 1.6 s
Δ rectal temperature (ICR mice [6]; 10 mg/kg i.p.): −0.90 ± 0.19 °C
Catalepsy (ICR mice [6]; 10 mg/kg i.p.): 0.0 s
Antinociception (ICR mice [6]; 10 mg/kg i.p.): 12.0± 6.6 %MPE
Distance traveled (ICR mice [6]; 30 mg/kg i.p.): 21.5±1.7 cm
Speed (ICR mice [6]; 30 mg/kg i.p.): 7.2 ± 0.6 cm/s
Time immobile (ICR mice [6]; 30 mg/kg i.p.): 11.8 ± 6.2 s
Δ rectal temperature (ICR mice [6]; 30 mg/kg i.p.): −1.13 ± 0.26 °C
Catalepsy (ICR mice [6]; 30 mg/kg i.p.): 0.0 s
Antinociception (ICR mice [6]; 30 mg/kg i.p.): 6.0 ± 4.5 %MPE
Distance traveled (ICR mice [6]; 100 mg/kg i.p.): 18.6±1.5 cm
Speed (ICR mice [6]; 100 mg/kg i.p.): 6.21 ± 0.5 cm/s
Time immobile (ICR mice [6]; 100 mg/kg i.p.): 17.4 ± 7.3 s
Δ rectal temperature (ICR mice [6]; 100 mg/kg i.p.): −0.22 ± 0.5431 °C
Catalepsy (ICR mice [6]; 100 mg/kg i.p.): 0.0 s
Antinociception (ICR mice [6]; 100 mg/kg i.p.): 25.9±11.0 %MPE
IC50 [7]: 8.65 µM
inhibition at 50 µM ([7]; read-out: FAAH inhibition produced by maximum dose tested (50 μM)): 89.4%
OlGly levels in hippocampus [8, 10]: 186.0 ± 60.05 pmol/g
OlGly levels in hypothalamus [8, 10]: 245.6 ± 108.1 pmol/g
OlGly levels in insula [8, 10]: 168.0 ± 60.28 pmol/g
concentration at 15 min ([8]; ICR, mouse, plasma, intraperitoneal, 60 mg/kg): 2000 ± 627 nM

Cc1ccc2c(C(C[N+](=O)[O-])c3cccs3)c(-c3ccccc3)[nH]c2c1 (stereo not shown) [ZCZ011]
Shift of the CP55,940 dose-response curve (antinociceptive, cataleptic, hypothermic effects) (ICR mice [9]): elicited a leftward shift

CC(C)OC(=O)C(C)(C)Oc1ccc(C(=O)c2ccc(Cl)cc2)cc1 [fenofibrate]
Ability to stop smoking during a brief practice quit period (dependent smokers): did not facilitate the ability to stop smoking
Reversal of nicotine withdrawal (mice): failed to reverse nicotine withdrawal

Cc1c(C(=O)NN2CCCCC2)nn(-c2ccc(Cl)cc2Cl)c1-c1ccc(Cl)cc1 [rimonabant]
Smoking abstinence compared with placebo (smokers): effectively improved smoking abstinence

(−)-cis-3-[2-hydroxy-4-(1,1-dimethylheptyl)phenyl]-trans-4-(3-hydroxypropyl)-cyclohexanol [CP55,940, reference compound]
Catalepsy, antinociception and hypothermia (ICR mice [4]; cumulative 0, 0.3, 1 and 3 mg/kg i.p., vehicle-pretreated mice): dose-dependently induced
